≈ marks a conversion by molar mass, not a printed value.
Experiments:
MCF7 [1] = test: Antiproliferative activity against human MCF7 cells after 48 hrs by sulforhodamine B assay; type: functional; settings: MCF7, 48 h
Procedure, shortened: (§1)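 Tumor cells grown in RPMI 1640 with 5% fetal bovine serum, with penicillin/streptomycin in experimental cultures. Exposed in 96-well plates to samples in DMSO/RPMI at 0.25, 2.5, 25 and 250 µg/mL, 37 °C, 5% CO2, 48 h. Fixed with 50% trichloroacetic acid before (T0) and after treatment, protein stained with sulforhodamine B and read at 540 nm. GI50, TGI and LC50 in µg/mL from dose-response curves by non-linear regression.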

786-0 [2] = test: Antiproliferative activity against human 786-0 cells after 48 hrs by sulforhodamine B assay; type: functional; settings: 786-0, 48 h; procedure, shortened: as §1
U-251 [3] = test: Cytotoxicity against human U251 cells; type: cell-based
U-251 [4] = test: Antiproliferative activity against human U251 cells assessed as tumor growth inhibition after 48 hrs by sulforhodamine B assay; type: functional; settings: U-251, 48 h; procedure, shortened: as §1
[5] = Antiproliferative activity against human OVCAR3 cells after 48 hrs by sulforhodamine B assay; type: functional; settings: OVCAR-3, 48 h; procedure, shortened: as §1
Vero [6] = test: Cytotoxicity against african green monkey Vero cells after 48 hrs by sulforhodamine B assay; type: cell-based; settings: chlorocebus sabaeus
NCI-H460 [7] = test: Antiproliferative activity against human NCI-H460 cells assessed as tumor growth inhibition after 48 hrs by sulforhodamine B assay; type: functional; settings: NCI-H460, 48 h; procedure, shortened: as §1
[8] = Antiproliferative activity against human PC3 cells after 48 hrs by sulforhodamine B assay; type: functional; settings: PC-3, 48 h; procedure, shortened: as §1
NCI/ADR-RES [9] = test: Antiproliferative activity against human NCI/ADR-RES cells after 48 hrs by sulforhodamine B assay; type: functional; procedure, shortened: as §1
NCI/ADR-RES [10] = test: Antiproliferative activity against human NCI/ADR-RES cells assessed as tumor growth inhibition after 48 hrs by sulforhodamine B assay; type: functional; procedure, shortened: as §1
786-0 [11] = test: Antiproliferative activity against human 786-0 cells assessed as tumor growth inhibition after 48 hrs by sulforhodamine B assay; type: functional; settings: 786-0, 48 h; procedure, shortened: as §1
NCI-H460 [12] = test: Antiproliferative activity against human NCI-H460 cells after 48 hrs by sulforhodamine B assay; type: functional; settings: NCI-H460, 48 h; procedure, shortened: as §1
[13] = Antiproliferative activity against human OVCAR3 cells assessed as tumor growth inhibition after 48 hrs by sulforhodamine B assay; type: functional; settings: OVCAR-3, 48 h; procedure, shortened: as §1
MCF7 [14] = test: Antiproliferative activity against human MCF7 cells assessed as tumor growth inhibition after 48 hrs by sulforhodamine B assay; type: functional; settings: MCF7, 48 h; procedure, shortened: as §1
Vero [15] = test: Cytotoxicity against african green monkey Vero cells assessed as tumor growth inhibition after 48 hrs by sulforhodamine B assay; type: cell-based; settings: chlorocebus sabaeus
Procedure, shortened: (§2)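 Non-tumor lines (human HaCaT keratinocytes; Vero) in RPMI 1640 with 5% FBS, with penicillin/streptomycin added to experimental cultures. 48 h exposure at 0.25–250 µg/mL (DMSO/RPMI), 37 °C, 5% CO2. TCA fixation at time zero and at end, sulforhodamine B protein stain, absorbance 540 nm. TGI (total growth inhibition) from non-linear regression of the dose-response curve.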

U-251 [16] = test: Antiproliferative activity against human U251 cells after 48 hrs by sulforhodamine B assay; type: functional; settings: U-251, 48 h; procedure, shortened: as §1
[17] = Antiproliferative activity against human PC3 cells assessed as tumor growth inhibition after 48 hrs by sulforhodamine B assay; type: functional; settings: PC-3, 48 h; procedure, shortened: as §1
HaCaT [18] = test: Cytotoxicity against human HaCaT cells after 48 hrs by sulforhodamine B assay; type: cell-based
HaCaT [19] = test: Cytotoxicity against human HaCaT cells assessed as tumor growth inhibition after 48 hrs by sulforhodamine B assay; type: cell-based; procedure, shortened: as §2

SMILES	GI50 (MCF7 [1]) [µg/mL]	GI50 (786-0 [2]) [µg/mL]	LC50 (U-251 [3]) [µg/mL]	TGI (U-251 [4]) [µg/mL]	GI50 [5] [µg/mL]	LC50 (Vero [6]) [µg/mL]	TGI (NCI-H460 [7]) [µg/mL]	GI50 [8] [µg/mL]	GI50 (NCI/ADR-RES [9]) [µg/mL]	TGI (NCI/ADR-RES [10]) [µg/mL]	TGI (786-0 [11]) [µg/mL]	GI50 (NCI-H460 [12]) [µg/mL]	TGI [13] [µg/mL]	TGI (MCF7 [14]) [µg/mL]	TGI (Vero [15]) [µg/mL]	GI50 (U-251 [16]) [µg/mL]	TGI [17] [µg/mL]	LC50 (HaCaT [18]) [µg/mL]	TGI (HaCaT [19]) [µg/mL]
CCCCCCCC/C=C\CCCCCCCC(=O)N1CCCC1	5.2 (≈ 15.5 µM)	5.2 (≈ 15.5 µM)	14.2 (≈ 42.3 µM)	5.8 (≈ 17.3 µM)	11.5 (≈ 34.3 µM)	3.9 (≈ 11.6 µM)	153 (≈ 456 µM)	13 (≈ 38.7 µM)	0.2 (≈ 0.596 µM)	5.6 (≈ 16.7 µM)	23.3 (≈ 69.4 µM)	45.6 (≈ 136 µM)	14 (≈ 41.7 µM)	> 250	10.6 (≈ 31.6 µM)	3.8 (≈ 11.3 µM)	21.9 (≈ 65.3 µM)		
CCCCCC[C@@H](O)C/C=C\CCCCCCCC(=O)N1CCCC1	4.4 (≈ 12.5 µM)	4.1 (≈ 11.7 µM)		4.4 (≈ 12.5 µM)	4.3 (≈ 12.2 µM)	4 (≈ 11.4 µM)	6.2 (≈ 17.6 µM)	6.2 (≈ 17.6 µM)	4 (≈ 11.4 µM)	4 (≈ 11.4 µM)	6.9 (≈ 19.6 µM)	6.9 (≈ 19.6 µM)	4.1 (≈ 11.7 µM)	1.5 (≈ 4.27 µM)	6.8 (≈ 19.3 µM)	1.5 (≈ 4.27 µM)	4.3 (≈ 12.2 µM)		
CCCCC/C=C\C/C=C\CCCCCCCC(=O)N1CCCC1	4.2 (≈ 12.6 µM)	4.7 (≈ 14.1 µM)	44.4 (≈ 133 µM)	12 (≈ 36 µM)	5.7 (≈ 17.1 µM)	13.7 (≈ 41.1 µM)	36.6 (≈ 110 µM)	4.7 (≈ 14.1 µM)	4.7 (≈ 14.1 µM)	7.7 (≈ 23.1 µM)	21.9 (≈ 65.7 µM)	7 (≈ 21 µM)	33.9 (≈ 102 µM)	27.5 (≈ 82.4 µM)	45.1 (≈ 135 µM)	4.2 (≈ 12.6 µM)	32.6 (≈ 97.7 µM)		
CCCCCC[C@@H](O)C/C=C\CCCCCCCC(=O)N[C@@H](C)c1ccccc1	5.1 (≈ 12.7 µM)	6.7 (≈ 16.7 µM)	63.6 (≈ 158 µM)	13.9 (≈ 34.6 µM)	11.1 (≈ 27.6 µM)		132 (≈ 329 µM)	11.7 (≈ 29.1 µM)	1.9 (≈ 4.73 µM)	> 250	60.1 (≈ 150 µM)	8.3 (≈ 20.7 µM)	> 250	84.5 (≈ 210 µM)		3.6 (≈ 8.96 µM)	142 (≈ 353 µM)	9.7 (≈ 24.2 µM)	
CCCCCC[C@@H](O)C/C=C\CCCCCCCC(=O)NCCO	6.5 (≈ 19 µM)	6.6 (≈ 19.3 µM)		6.5 (≈ 19 µM)	4.1 (≈ 12 µM)	3.4 (≈ 9.96 µM)	9.8 (≈ 28.7 µM)	6.3 (≈ 18.4 µM)	2.8 (≈ 8.2 µM)	5.4 (≈ 15.8 µM)	20.4 (≈ 59.7 µM)	4.1 (≈ 12 µM)	8.8 (≈ 25.8 µM)	3.7 (≈ 10.8 µM)	7.6 (≈ 22.3 µM)	3.6 (≈ 10.5 µM)	23.5 (≈ 68.8 µM)		
CCCCCCCC/C=C\CCCCCCCC(=O)N[C@H](C)c1ccccc1	6.1 (≈ 15.8 µM)	26.8 (≈ 69.5 µM)		28.3 (≈ 73.4 µM)	56.9 (≈ 148 µM)	10.3 (≈ 26.7 µM)	106 (≈ 274 µM)	46.9 (≈ 122 µM)	3 (≈ 7.78 µM)	35.3 (≈ 91.5 µM)	84.8 (≈ 220 µM)	36.6 (≈ 94.9 µM)	> 250	40.8 (≈ 106 µM)	43 (≈ 112 µM)	6.1 (≈ 15.8 µM)	162 (≈ 419 µM)		
COc1cccc2c1C(=O)c1c(O)c3c(c(O)c1C2=O)C[C@@](O)(C(=O)CO)C[C@@H]3O[C@H]1C[C@H](N)[C@H](O)[C@H](C)O1 [DOXORUBICIN]				0.92 (≈ 1.69 µM)			4.9 (≈ 9.02 µM)			1.6 (≈ 2.94 µM)	> 25		7.6 (≈ 14 µM)	3.3 (≈ 6.07 µM)	4.1 (≈ 7.54 µM)		11.7 (≈ 21.5 µM)		2.3 (≈ 4.23 µM)

From ChEMBL document CHEMBL3392966, “Antiproliferative activity of synthetic fatty acid amides from renewable resources” (Bioorg Med Chem, 2015)
